From PubChem BioAssay
Only some compounds are listed: those with a hit (about 4.5% of all), similar ones and a draw of the others.
GPR7 antagonist = blocks human GPR7 receptor signaling; GPR7-expressing cells, fluorescence antagonist assay; inhibition, % at 4.4 µM; 290,000 tested, 1.1% active; P48145; in the data active = inhibition above about 16%, passing the limit was not always enough;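 note: cells stimulated with the agonist NPW; 0% = agonist with vehicle and 100% = vehicle without agonist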
OX1R antag-1 = antagonists of human orexin 1 receptor. O43613. CHO/OX1R cells, Fluo-8 calcium fluorescence, orexin A. inhibition, % at 5 µM. 330,000 tested, 0.43% active. AID 434989;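 active = inhibition above its plate's threshold, mean inhibition of all tested compounds on the plate plus 3 SD, cut at about 37% in these data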;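 note: 0% = orexin A challenge wells and 100% = SB-334867-A antagonist wells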
Target sequence (O43613 whole entry, looked up): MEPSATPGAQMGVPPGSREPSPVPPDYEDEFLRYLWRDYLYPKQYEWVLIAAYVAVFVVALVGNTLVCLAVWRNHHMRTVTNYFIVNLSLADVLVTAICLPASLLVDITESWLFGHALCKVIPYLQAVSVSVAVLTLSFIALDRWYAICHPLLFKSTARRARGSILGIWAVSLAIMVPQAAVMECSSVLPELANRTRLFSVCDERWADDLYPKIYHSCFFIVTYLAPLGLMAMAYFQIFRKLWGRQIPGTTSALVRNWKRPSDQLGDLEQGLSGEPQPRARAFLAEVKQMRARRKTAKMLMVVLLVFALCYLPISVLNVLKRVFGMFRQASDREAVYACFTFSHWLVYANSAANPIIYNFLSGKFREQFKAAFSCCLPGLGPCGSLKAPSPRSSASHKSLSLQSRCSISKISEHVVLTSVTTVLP
TAAR1 antagonist = antagonists of human TAAR1; Q96RJ0; CHO RD-HGA16 TAAR1, Fluo-8 calcium fluorescence, antagonist; inhibition, % at 3 µM; 360,000 tested, 1.5% active; AID 624466;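 active = inhibition above a per-plate cutoff, the mean inhibition of test compounds on that plate plus 3 SD, cut at about 49% in these data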;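 note: 0% = DMSO plus EC80 beta-PEA response and 100% = DMSO alone without agonist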
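Material: RD-HGA16 CHO cells with stable hTAAR1 and Gα16; Dosing: single nominal final test compound concentration of 3 µM; Schedule: seeding 17-24 h prior, 75-min 37 °C, 30-min RT dye loading; Detection: kinetic Fluo-8 calcium fluorescence measurement; Measure: % inhibition from peak post-agonist over basal fluorescence ratio; Benchmarks: vehicle and agonist controls.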
CHO parental Ca = counter-screen: ATP calcium response change in parental CHO cells | parental CHO-K1, ATP-induced calcium, Fluo-8 fluorescence | inhibition, % at 5.6 µM | 330,000 tested, 0.63% active | AID 463079;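 active = inhibition above that plate's mean sample inhibition plus 3 SD, cut at about 26% in these data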;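 note: 0% = ATP-challenged DMSO wells and 100% = DMSO wells without ATP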
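Material: parental CHO cells / Compound: single nominal dose of 5.6 µM per compound / Signal: Fluo-8 fluorescence / Replicates: singlicate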
TAAR1 agonist = human TAAR1 agonism. Q96RJ0. CHO RD-HGA16 TAAR1, Fluo-8 calcium fluorescence; vehicle wells 0%, saturating PEA agonist 100%. activation, % at 3 µM. 360,000 tested, 0.99% active. AID 624467;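 active = activation above the mean activation of all test compounds in the run plus 3 SD, cut at about 38% in these data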
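Test system: RD-HGA16 (CHO) cells co-expressing Gα16 and hTAAR1 / Benchmarks: DMSO vehicle as 0%, PEA at EC100 as 100% / Repeats: no replicates (n 1) / Measure: % activation from peak over basal fluorescence ratio, DMSO-to-PEA scaled / Timing: 17-24 h plating, Fluo-8 75 min 37 °C, 30 min RT / Technique: kinetic Fluo-8 calcium fluorescence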
OX1R antag-2 = OX1R (human) antagonism. 330,000 tested, 1.8% active. inhibition, % at 6.6 µM. OX1R-expressing cells, FRET antagonist read-out; in the data active = inhibition mostly above about 38%, no sharp cut-off; inactive = mostly below about 40%;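 note: 0% = agonist challenge alone and 100% = reference antagonist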
* = called active by the depositor.

Screening Cc1cccc(C)c1NC(=O)c1cc(S(=O)(=O)N2CCC3(CC2)OCCO3)ccc1F returned TAAR1 antagonist -15 and TAAR1 agonist 2.
CC1CN(C(=S)NC(=O)c2ccccc2)CC(C)O1 (centres undefined) was read as GPR7 antagonist -9, OX1R antag-1 3, TAAR1 antagonist -11, CHO parental Ca -2, TAAR1 agonist 9 and OX1R antag-2 7.
`Cc1ccc(N(CCCCN2C(=O)c3ccccc3C2=O)C(=O)c2cccs2)cc1` gave GPR7 antagonist -10, OX1R antag-1 -24, TAAR1 antagonist 49*, CHO parental Ca -17, TAAR1 agonist 8 and OX1R antag-2 10.
For Nc1cc(Cl)cc2c1-c1ccc(Cl)cc1C2 the results were TAAR1 antagonist -41 and TAAR1 agonist 3.
Cc1ccc(NC(=O)C(C)c2ccc(-c3ccccc3)c(F)c2)cc1 (centres undefined) was read as GPR7 antagonist 8, OX1R antag-1 32, TAAR1 antagonist 55*, CHO parental Ca 34, TAAR1 agonist 4 and OX1R antag-2 42.
CCn1c(SCC(=O)Nc2nc3c(s2)CCCC3)nnc1-c1ccccc1 was read as GPR7 antagonist -10, OX1R antag-1 -12, TAAR1 antagonist 19, CHO parental Ca -26, TAAR1 agonist 4 and OX1R antag-2 49*.
`Cc1cc(C)cc(NC(=O)Nc2ccc(-n3ccc(C(F)(F)F)n3)cc2)c1` gave GPR7 antagonist 9, OX1R antag-1 54*, TAAR1 antagonist 32, CHO parental Ca 40*, TAAR1 agonist 4 and OX1R antag-2 54*.
Screening CC(=O)c1ccc(NC(=O)Nc2ccc(NS(=O)(=O)c3ccc(C)cc3)cc2)cc1 returned GPR7 antagonist 11, OX1R antag-1 24, TAAR1 antagonist 56*, CHO parental Ca -3, TAAR1 agonist 6 and OX1R antag-2 10.
Screening CC(C)(C)c1nc(-c2ccccc2)nc2c1OCCC2 returned OX1R antag-1 -25, TAAR1 antagonist -16, CHO parental Ca -6, TAAR1 agonist 23 and OX1R antag-2 11.
For O=C(N/N=C/c1ccc(OCc2ccccc2)cc1)c1cccs1 the results were GPR7 antagonist 17, OX1R antag-1 8, TAAR1 antagonist 8, CHO parental Ca -19, TAAR1 agonist 30 and OX1R antag-2 60*.
`CCCOc1ccc(N2C(=O)CC(N3CCN(c4ccccc4F)CC3)C2=O)cc1` (centres undefined) gave GPR7 antagonist -7, OX1R antag-1 -29, TAAR1 antagonist -29, CHO parental Ca -9, TAAR1 agonist -5 and OX1R antag-2 7.
Screening CC(C)CNc1ncnc2c1ncn2[C@H]1CN(Cc2ccc(-c3ccccc3)cc2)C[C@@H](CO)O1 returned TAAR1 antagonist 8 and TAAR1 agonist 7.
COc1cccc2sc3cc(C#Cc4ccccn4)ccc3c(=O)c12 was read as OX1R antag-1 25, TAAR1 antagonist 39, CHO parental Ca -29, TAAR1 agonist 15 and OX1R antag-2 63*.
CCC1CCCCN1C(=O)COC(=O)c1ccc(Br)o1 (centres undefined) was read as OX1R antag-1 3, TAAR1 antagonist -13, CHO parental Ca 9, TAAR1 agonist 5 and OX1R antag-2 0.
Screening Fc1ccc([C@@H]2CCNC[C@H]2COc2ccc3c(c2)OCO3)cc1 returned GPR7 antagonist 32*, OX1R antag-1 14, TAAR1 antagonist 5, CHO parental Ca -5, TAAR1 agonist 20 and OX1R antag-2 9.
`CS(=O)(=O)c1ccc2nc(NC(=O)Nc3ccc(Cl)cc3)sc2c1` gave GPR7 antagonist 5, OX1R antag-1 3, TAAR1 antagonist 27, CHO parental Ca -8, TAAR1 agonist 22 and OX1R antag-2 24.
`Cc1ccc(Oc2ccc(OCC(=O)Nc3ccncc3)cc2)cc1` gave OX1R antag-1 50*, TAAR1 antagonist 45, CHO parental Ca 58*, TAAR1 agonist 7 and OX1R antag-2 14.
For CCN(CC(=O)Nc1ccc(Br)cc1)C(=O)Cc1cccc(F)c1 the results were GPR7 antagonist -3, OX1R antag-1 -9, TAAR1 antagonist 5, CHO parental Ca -20, TAAR1 agonist 3 and OX1R antag-2 49*.
For O=C(N/N=C/c1cn(-c2ccccc2)nc1-c1cccs1)c1ccncc1 the results were GPR7 antagonist -2, OX1R antag-1 -11, TAAR1 antagonist 50*, CHO parental Ca -14, TAAR1 agonist 12 and OX1R antag-2 50.
`CCOC(=O)C1=C(C(=O)OCC)C2N(Cc3ccc(C#N)cc3)c3ccccc3[C@@]23C[C@@H](C(=O)OC)N(S(=O)(=O)c2cccs2)C3=N1` (some centres undefined) gave TAAR1 antagonist -13 and TAAR1 agonist 1.
For COc1ccc(COCC(O)CN2CCN(S(=O)(=O)c3c(F)cccc3F)CC2)cc1OC (centres undefined) the results were TAAR1 antagonist -4 and TAAR1 agonist 15.
COCCCNc1c2c3c(cccc3[nH]c1=O)C(=O)c1ccccc1-2 was read as GPR7 antagonist -8, OX1R antag-1 95*, TAAR1 antagonist 79*, CHO parental Ca 89*, TAAR1 agonist 218* and OX1R antag-2 56*.
For Cc1ccc(S(=O)(=O)N2CCOCC2)cc1NC(=O)c1cc([N+](=O)[O-])ccc1N1CCOCC1 the results were OX1R antag-1 -37, TAAR1 antagonist -26, CHO parental Ca -3, TAAR1 agonist 1 and OX1R antag-2 47.
For CNc1nc2cc([N+](=O)[O-])c([N+](=O)[O-])cc2nc1NC the results were GPR7 antagonist 21, OX1R antag-1 27, TAAR1 antagonist 8, CHO parental Ca 59*, TAAR1 agonist 16 and OX1R antag-2 45.
For COC(=O)c1cc2c(c3c4cc(C)ccc4n(S(=O)(=O)c4ccccc4)c13)C(=O)N(Cc1ccc(C(F)(F)F)cc1)C2 the results were TAAR1 antagonist -20 and TAAR1 agonist 1.
CC(C)(C)CN1CCNC(=O)C1CC(=O)NCCc1cnn(-c2ccccc2)c1 (centres undefined) was read as GPR7 antagonist 5, OX1R antag-1 -28, TAAR1 antagonist 9, CHO parental Ca -20, TAAR1 agonist 11 and OX1R antag-2 25.
Screening CN(C)C(CNC(=O)C1CCN(S(=O)(=O)c2cc(Cl)ccc2Cl)CC1)Cc1ccccc1 (centres undefined) returned TAAR1 antagonist 2 and TAAR1 agonist 4.
Screening CCc1noc(C)c1C(=O)Nc1nc(-c2cccs2)cs1 returned OX1R antag-1 -24, TAAR1 antagonist -15, CHO parental Ca -28, TAAR1 agonist 3 and OX1R antag-2 51*.
Screening CCOC(=O)c1cnc(-n2nc(C)cc2C)nc1NC1CCCC1 returned GPR7 antagonist 12, OX1R antag-1 59*, TAAR1 antagonist 28, CHO parental Ca 43*, TAAR1 agonist 14 and OX1R antag-2 14.
CC(OC(=O)c1nsc(Cl)c1Cl)C(=O)NCCc1ccccc1 (centres undefined) was read as GPR7 antagonist 6, OX1R antag-1 -13, TAAR1 antagonist 3, CHO parental Ca -8, TAAR1 agonist -3 and OX1R antag-2 7.
